Assay outcomes as filed in PubChem.
core dimer inh = HCV core protein dimerization inhibition; inhibition, % at 5 µM; AID 1899; TR-FRET GST/Flag-core106 dimerization, 1536-well; actives 0.33% (n = 300,000);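 active means inhibition above the mean of all tested compounds plus 3 SD, set per screening campaign, cut at about 45% in these data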
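Test system: GST/Flag-tagged HCV core106 proteins; Medium: KF-containing HEPES buffer, pH 7.45, DTT, CHAPS, BSA; Times: compound-protein-antibody incubation 4 h at 22.5 °C; Detection: TR-FRET 671 and 617 nm emission; Benchmarks: wells lacking GST-core106 and wells with excess unlabelled core106.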
rCAG RNA binder = molecules binding r(CAG) RNA repeats; actives 1.3% (n = 370,000); r(CAG) RNA repeat, TO-PRO-1 dye displacement fluorescence; inhibition, % at 3 µM;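 active means inhibition above the plate cutoff, the mean of all test compounds on that plate plus 3 SD, cut at about 35% in these data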;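 further: higher means more dye released from RNA so lower well fluorescence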
NadD block = inhibitors of Staphylococcus aureus NadD | purified NadD enzyme, colorimetric absorbance read-out | inhibition, % at 20 µM | actives 0.78% (n = 360,000) | AID 602399; in the data active means inhibition above about 26%
ABHD5 PLIN5 PPI = inhibitors of human ABHD5-perilipin-5 interaction. Q00G26+Q8WTS1. Split G. princeps luciferase complementation, luminescence, 4 h. inhibition, % at 4 µM. actives 0.78% (n = 360,000);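 active means inhibition above the mean inhibition across every tested compound plus 3 SD, cut at about 22% in these data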
Target sequence (Q00G26 whole entry, looked up): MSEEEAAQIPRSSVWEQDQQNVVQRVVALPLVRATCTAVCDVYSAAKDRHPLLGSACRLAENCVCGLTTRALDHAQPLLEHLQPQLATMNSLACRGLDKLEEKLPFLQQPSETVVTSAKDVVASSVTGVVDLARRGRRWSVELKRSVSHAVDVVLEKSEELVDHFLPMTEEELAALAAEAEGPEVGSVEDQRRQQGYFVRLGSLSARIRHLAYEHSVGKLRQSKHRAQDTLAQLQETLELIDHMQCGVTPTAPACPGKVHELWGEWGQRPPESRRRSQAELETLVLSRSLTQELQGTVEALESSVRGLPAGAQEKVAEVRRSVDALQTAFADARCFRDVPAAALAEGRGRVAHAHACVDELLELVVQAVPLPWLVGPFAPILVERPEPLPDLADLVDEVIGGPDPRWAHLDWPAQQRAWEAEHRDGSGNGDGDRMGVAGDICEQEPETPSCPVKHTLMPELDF
Target sequence (Q8WTS1 whole entry, looked up): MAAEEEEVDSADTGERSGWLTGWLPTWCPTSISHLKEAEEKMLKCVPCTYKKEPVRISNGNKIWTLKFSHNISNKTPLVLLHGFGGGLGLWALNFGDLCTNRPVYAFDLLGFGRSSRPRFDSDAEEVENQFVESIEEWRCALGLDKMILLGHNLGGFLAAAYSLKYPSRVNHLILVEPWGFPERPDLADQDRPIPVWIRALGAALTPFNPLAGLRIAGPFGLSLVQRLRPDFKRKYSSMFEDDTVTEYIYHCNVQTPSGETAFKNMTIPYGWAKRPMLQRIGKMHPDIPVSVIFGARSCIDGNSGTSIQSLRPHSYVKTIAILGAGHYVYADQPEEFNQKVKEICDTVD
rCAG binder conf = r(CAG) RNA repeat binding, confirmation; AID 652065; inhibition, % at 3 µM; actives 70% (n = 4,300); shares compounds with rCAG RNA binder; TO-PRO-1 dye displacement fluorescence;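 active means inhibition above a per-plate cutoff, the mean inhibition of sample wells plus 3 SD, cut at about 35% in these data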;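 further: loss of TO-PRO-1 fluorescence as compound displaces dye from 1x1 AA loop RNA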
dCAG dye counter = counter-screen for rCAG RNA binders: DNA CAG dye complex inhibitors; shares compounds with rCAG RNA binder; d(CAG) DNA oligo TO-PRO-1 dye displacement, fluorescence; inhibition, % at 3 µM; actives 94% (n = 4,300); AID 652068;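 active means inhibition above its plate's cutoff, the mean test-well inhibition plus 3 SD, cut at about 4.8% in these data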;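 further: hits displace the dye from DNA and so lower well fluorescence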
Large screens that a line does not name were inactive (follow-up assays come after a bar, where shown). Sampled rows, rich in hits. Any-hit rate of the full collection: about 2.6%.

Cc1ccc(-n2c(=S)sc3c(=O)n(-c4ccccc4F)c(SCC(=O)O)nc32)cc1C	rCAG RNA binder 47.2 | rCAG binder conf 46.4 | dCAG dye counter 13.4
CC1(C)CCC(C)(C)c2cc(NC(=O)c3ccc(C(=O)O)cc3)ccc21	rCAG RNA binder 53 (no result: core dimer inh, NadD block, ABHD5 PLIN5 PPI) | rCAG binder conf 36 | dCAG dye counter 7.5
COc1ccccc1NC(=O)c1ccc(NS(=O)(=O)c2ccc(F)c(F)c2F)cc1	rCAG RNA binder 44.2 | rCAG binder conf inactive | dCAG dye counter 6.1
COc1ccc(Nc2nc(-c3sc(N)nc3C)cs2)cc1	none
Cc1ccc(C)c(NC(=O)CSc2nc3nc(-c4cccs4)cc(C(F)(F)F)c3c(=O)[nH]2)c1	rCAG RNA binder 57.8 | rCAG binder conf 82.9 | dCAG dye counter 47.0
COc1cc2nc(SCc3ccc(F)cc3)n(Cc3cccs3)c(=N)c2cc1OC	none
COc1cc(CC(=O)N2CCN(S(=O)(=O)c3ccc(C(C)C)cc3)CC2)cc(OC)c1OC	none (no result: core dimer inh)
COc1cc(/C=N/n2c(-c3cc(-c4ccccc4)n[nH]3)n[nH]c2=S)ccc1OCc1ccccc1	rCAG RNA binder 58.1 (no result: core dimer inh, NadD block, ABHD5 PLIN5 PPI) | rCAG binder conf 55.1 | dCAG dye counter 26.0
CC(C)(C)c1ccc(OCC(=O)NNC(=S)NC(=O)c2ccccc2[N+](=O)[O-])c(Br)c1	rCAG RNA binder 78 | rCAG binder conf 85 | dCAG dye counter 55
Cc1ccc(C(=O)Nc2ccc(S(=O)(=O)Nc3cnc4ccccc4n3)cc2)cc1	rCAG RNA binder 42.6 | rCAG binder conf inactive | dCAG dye counter 11.8
COc1cc(C(=O)Nc2ccc(S(=O)(=O)Nc3cnc4ccccc4n3)cc2)cc(OC)c1OC	rCAG RNA binder 40.1 | rCAG binder conf inactive | dCAG dye counter 6.8
COC(=O)[C@H]1C[C@H](OC(=O)NC2CC2)[C@@]2(O)CN(S(=O)(=O)c3ccc(C)cc3)CC2[C@H]1C(=O)OC (some centres not stated)	none (no result: core dimer inh)
CCCCCCC12C(=Cc3cc4c(cc31)OCCO4)c1cc(OC)c(OC)cc1C(CC(=O)O)N2C(=O)OC (configuration not stated)	rCAG RNA binder 43 (no result: core dimer inh, NadD block, ABHD5 PLIN5 PPI) | rCAG binder conf 35 | dCAG dye counter 7.0
C=CCN1C(=O)[C@@H](CC(=O)N2CCC(c3ccccc3)CC2)[C@]2(C(=O)OCC)CCCCC/C=C/12	none (no result: core dimer inh, NadD block, ABHD5 PLIN5 PPI)
CC(=O)Oc1ccc(/C=C2/SC(=S)N(Cc3ccccc3)C2=O)cc1	none
O=C(Cc1c[nH]c2ccccc12)Nc1ccc(Nc2cccnc2)c(-c2cccc(Cl)c2)c1	none (no result: core dimer inh, NadD block, ABHD5 PLIN5 PPI)
Cc1ccc(NC(=O)CN2C(=O)S/C(=C\c3cccn3-c3cccc(C(=O)O)c3)C2=O)cc1C	none
CC1(C(=O)NS(=O)(=O)c2cccc(OC(F)F)c2)CCN1C(=O)c1ccccc1 (configuration not stated)	none (no result: core dimer inh)
COC(=O)[C@]12C[C@H](CC(=O)NCc3ccc(C)o3)C(=O)N(CCC3=CCCCC3)C1=C[C@H](C1CCCC1)O[C@@H]2C	none (no result: core dimer inh, NadD block, ABHD5 PLIN5 PPI)
N#CCC[C@@H]1CC[C@]2(CCCN(Cc3ccc(Cl)cc3)C2)O1	none (no result: core dimer inh, NadD block, ABHD5 PLIN5 PPI)
C(=NN=C1c2ccccc2-c2ccccc21)c1c[nH]c2ccccc12	rCAG RNA binder 35 (no result: core dimer inh) | rCAG binder conf 39 | dCAG dye counter 20
O=C(NNC(=S)Nc1cccc(C(F)(F)F)c1)c1cccc(Cl)c1	rCAG RNA binder 47 | rCAG binder conf 48 | dCAG dye counter 14
CC(C)c1ccc(CC(=O)N2CCC2(C)C(=O)NS(=O)(=O)c2cccc(OC(F)F)c2)cc1 (configuration not stated)	rCAG RNA binder 35.1 (no result: core dimer inh) | rCAG binder conf inactive | dCAG dye counter inactive
O=C(/C=C/c1ccc2c(c1)OCO2)Nc1c(C(=O)O)[nH]c2ccccc12	rCAG RNA binder 45 | rCAG binder conf 38 | dCAG dye counter 13
CC1(C(=O)NS(=O)(=O)c2ccc3c(c2)CCO3)CCN1C(=O)c1ccccc1CCc1ccccc1 (configuration not stated)	rCAG RNA binder 42.4 (no result: core dimer inh) | rCAG binder conf 42.3 | dCAG dye counter 10.9
Cc1cccc(NC(=O)CSc2nc3nc4c(cc3c(=O)n2-c2ccccc2)CCCC4)c1	none
CC1(C(=O)NS(=O)(=O)c2cccc(C#N)c2)CCN1C(=O)Cc1ccccc1Cl (configuration not stated)	none (no result: core dimer inh)
CCOC(=O)c1sc(N=NC2=C(O)CCCC2=O)c(C(=O)OCC)c1C	rCAG RNA binder 57, NadD block 38 | rCAG binder conf inactive | dCAG dye counter 17
COc1ccc(N(CC(=O)Nc2cc(OC)c(OC)cc2C(=O)O)S(=O)(=O)c2c(C)noc2C)cc1	rCAG RNA binder 40.8 | rCAG binder conf inactive | dCAG dye counter inactive
Cc1nc(Nc2nc(CSc3nc4ccccc4[nH]3)cc(=O)[nH]2)nc2ccccc12	rCAG RNA binder 41.4 | rCAG binder conf inactive | dCAG dye counter 21.3
Cc1ccccc1N1C(S)=C(C#N)C(=O)NC1c1ccco1 (configuration not stated)	none
Cc1ccc(-c2cc(-c3nnc(SCC(=O)NC4CCCCC4)n3N)[nH]n2)cc1	none (no result: core dimer inh, NadD block, ABHD5 PLIN5 PPI)
Cc1ccc(C(=O)Nc2nnc(NC(=S)Nc3ccccc3)s2)cc1	rCAG RNA binder 69.8 | rCAG binder conf 39.3 | dCAG dye counter 30.2
CCCc1cc(=O)n(-c2nc3ccccc3s2)[nH]1	none
O=[N+]([O-])c1ccc(N/N=C/c2cccc(O)c2O)c(S(=O)(=O)N2CCOCC2)c1	rCAG RNA binder 35 | rCAG binder conf inactive | dCAG dye counter 18
O=C(NC(=S)NNC(=O)[C@H]1C[C@@H]1c1ccccc1)c1ccc(F)cc1	none
COc1cccc(C(CC2=CCCCC2)NC(=O)C(F)(F)F)c1 (configuration not stated)	none (no result: core dimer inh, NadD block, ABHD5 PLIN5 PPI)
CC(C)(C)n1nnnc1C(c1ccccc1)N1CCN(C(=O)C2CCCO2)CC1 (configuration not stated)	none (no result: core dimer inh)
Cc1ccc(/C=N/NC(=O)c2nnn(-c3nonc3N)c2CNc2ccccc2)cc1	none
CC(Sc1nc2cc([N+](=O)[O-])ccc2n1-c1ccc(F)cc1)C(=O)NCc1ccc2c(c1)OCO2 (configuration not stated)	none
COc1cccc(C(=O)N[C@@H](Cc2cccnc2)C(=O)N2CCC[C@H]2C(=O)NCCc2ccccc2Cl)c1	none (no result: core dimer inh, NadD block, ABHD5 PLIN5 PPI)
Nc1c(SCCC(=O)O)ccc2c1C(=O)c1ccccc1C2=O	rCAG RNA binder 36.8 | rCAG binder conf inactive | dCAG dye counter inactive
COc1cc(/C=C2\SC(=S)N(CC(=O)O)C2=O)ccc1OS(=O)(=O)c1ccc(C)cc1	rCAG RNA binder 81 | rCAG binder conf 86 | dCAG dye counter 56
